Four molecules from ChEMBL document CHEMBL3393046, “Conformationally-locked N-glycosides: exploiting long-range non-glycone interactions in the design of pharmacological chaperones for Gaucher disease” (Eur J Med Chem, 2015) can be followed below.

The test system of experiment [1] is Aspergillus niger. The experiment is described as follows: Inhibition of Aspergillus niger amyloglucosidase at 2 mM incubated for 10 to 30 mins by spectrophotometry. The method, boiled down: (§1)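 Reaction started by adding enzyme to substrate, without or with various inhibitor concentrations, in phosphate or phosphate-citrate buffer (α/β-mannosidase, amyloglucosidase) at each enzyme's optimal pH. Incubation 10–30 min at 37 °C (55 °C for amyloglucosidase), timed for 10–20% conversion. Stopped with 1 M Na₂CO₃, or for trehalase by heating then GLC-Trinder. Absorbance 405 nm (trehalase 492 nm). Approximate Ki from fixed substrate near Km.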

Experiment [2] concerns the target Alpha-galactosidase (Coffea arabica) (UniProt Q42656). The experiment is described as follows: Inhibition of green coffee alpha-galactosidase at 2 mM incubated for 10 to 30 mins using p-nitrophenyl alpha-D-glycopyranoside substrate by spectrophotometry. A digest of the protocol: as §1
For experiment [3], the system named is Helix pomatia. The experiment is described as follows: Inhibition of Helix pomatia beta-mannosidase at 2 mM incubated for 10 to 30 mins using substrate by spectrophotometry. A digest of the protocol: as §1
For experiment [4], the target named is T1, Uncharacterized protein (Sus scrofa) (UniProt I3LIR5).
T1 sequence (whole entry): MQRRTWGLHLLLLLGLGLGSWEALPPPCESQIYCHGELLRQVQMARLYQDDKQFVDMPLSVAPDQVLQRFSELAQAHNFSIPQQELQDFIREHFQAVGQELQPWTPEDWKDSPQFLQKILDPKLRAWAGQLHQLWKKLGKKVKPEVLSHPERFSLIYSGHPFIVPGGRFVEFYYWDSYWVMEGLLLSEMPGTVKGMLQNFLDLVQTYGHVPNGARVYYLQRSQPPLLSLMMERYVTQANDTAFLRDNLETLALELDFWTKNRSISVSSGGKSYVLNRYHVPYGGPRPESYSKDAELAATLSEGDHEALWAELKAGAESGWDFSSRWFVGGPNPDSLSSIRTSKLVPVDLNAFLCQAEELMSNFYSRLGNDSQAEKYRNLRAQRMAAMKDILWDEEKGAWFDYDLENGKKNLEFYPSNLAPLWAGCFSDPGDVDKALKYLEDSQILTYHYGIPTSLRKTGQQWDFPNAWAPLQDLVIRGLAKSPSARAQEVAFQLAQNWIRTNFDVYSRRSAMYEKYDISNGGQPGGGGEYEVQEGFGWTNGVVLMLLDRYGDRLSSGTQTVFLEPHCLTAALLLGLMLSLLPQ
Put plainly: Inhibition of pig kidney trehalase at 2 mM incubated for 10 to 30 mins using alpha,alpha'-trehalose substrate by spectrophotometry. The method, boiled down: as §1

The subject of experiment [5] is Prunus dulcis. The experiment is described as follows: Inhibition of almonds beta-glucosidase at 2 mM incubated for 10 to 30 mins using p-nitrophenyl beta-D-glycopyranoside substrate by spectrophotometry. A digest of the protocol:
as §1

In experiment [6] the test system is Penicillium decumbens. Put plainly: Inhibition of Penicillium decumbens naringinase at 2 mM incubated for 10 to 30 mins using substrate by spectrophotometry. The method, boiled down: as §1
Experiment [7] has as its target Beta-galactosidase (Escherichia coli K-12) (UniProt P00722). Put plainly: Inhibition of Escherichia coli beta-galactosidase at 2 mM incubated for 10 to 30 mins using o-nitrophenyl beta-D-galactopyranoside substrate by spectrophotometry. The method, boiled down: as §1
Experiment [8] relates to Saccharomyces bayanus. Put plainly: Inhibition of yeast alpha-glucosidase at 2 mM incubated for 10 to 30 mins using p-nitrophenyl alpha-D-glycopyranoside substrate by spectrophotometry. The method, boiled down:
as §1

The species named for experiment [9] is Homo sapiens. The experiment is described as follows: Inhibition of alpha-galactosidase (unknown origin) by spectrophotometry.
In experiment [10] the target is Lysosomal alpha-glucosidase (Homo sapiens) (UniProt P10253). Put plainly: Inhibition of alpha-glucosidase (unknown origin) by spectrophotometry.
Experiment [11] addresses T2, Lysosomal acid glucosylceramidase (Homo sapiens, UniProt P04062).
T2 sequence (P04062 whole entry): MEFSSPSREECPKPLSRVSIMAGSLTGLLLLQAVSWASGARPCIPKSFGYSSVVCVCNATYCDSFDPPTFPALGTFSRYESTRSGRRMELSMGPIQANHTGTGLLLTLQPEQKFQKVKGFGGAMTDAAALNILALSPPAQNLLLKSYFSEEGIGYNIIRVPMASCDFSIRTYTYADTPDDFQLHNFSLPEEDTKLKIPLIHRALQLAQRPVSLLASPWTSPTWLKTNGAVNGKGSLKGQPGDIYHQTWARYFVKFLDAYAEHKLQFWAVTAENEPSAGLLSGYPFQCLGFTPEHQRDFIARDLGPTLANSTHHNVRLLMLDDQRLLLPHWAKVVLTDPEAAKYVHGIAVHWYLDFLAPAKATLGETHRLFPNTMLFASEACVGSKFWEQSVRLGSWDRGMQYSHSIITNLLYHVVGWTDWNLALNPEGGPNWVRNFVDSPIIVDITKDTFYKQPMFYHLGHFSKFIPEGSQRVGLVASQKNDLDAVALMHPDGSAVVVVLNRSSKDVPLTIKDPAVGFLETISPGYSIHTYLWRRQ
The experiment is described as follows: Inhibition of human beta-glucocerebrosidase at pH 7.0 by spectrophotometry.

Experiment [12] relates to Saccharomyces cerevisiae. Put plainly: Inhibition of yeast isomaltase at 2 mM incubated for 10 to 30 mins by spectrophotometry. The method, boiled down:
as §1

For experiment [13], the target named is T2, Lysosomal acid glucosylceramidase. The experiment is described as follows: Inhibition of human beta-glucocerebrosidase at pH 5.0 by spectrophotometry.
The target of experiment [14] is T3, Beta-galactosidase (Homo sapiens) (UniProt P16278).
T3 sequence (whole entry): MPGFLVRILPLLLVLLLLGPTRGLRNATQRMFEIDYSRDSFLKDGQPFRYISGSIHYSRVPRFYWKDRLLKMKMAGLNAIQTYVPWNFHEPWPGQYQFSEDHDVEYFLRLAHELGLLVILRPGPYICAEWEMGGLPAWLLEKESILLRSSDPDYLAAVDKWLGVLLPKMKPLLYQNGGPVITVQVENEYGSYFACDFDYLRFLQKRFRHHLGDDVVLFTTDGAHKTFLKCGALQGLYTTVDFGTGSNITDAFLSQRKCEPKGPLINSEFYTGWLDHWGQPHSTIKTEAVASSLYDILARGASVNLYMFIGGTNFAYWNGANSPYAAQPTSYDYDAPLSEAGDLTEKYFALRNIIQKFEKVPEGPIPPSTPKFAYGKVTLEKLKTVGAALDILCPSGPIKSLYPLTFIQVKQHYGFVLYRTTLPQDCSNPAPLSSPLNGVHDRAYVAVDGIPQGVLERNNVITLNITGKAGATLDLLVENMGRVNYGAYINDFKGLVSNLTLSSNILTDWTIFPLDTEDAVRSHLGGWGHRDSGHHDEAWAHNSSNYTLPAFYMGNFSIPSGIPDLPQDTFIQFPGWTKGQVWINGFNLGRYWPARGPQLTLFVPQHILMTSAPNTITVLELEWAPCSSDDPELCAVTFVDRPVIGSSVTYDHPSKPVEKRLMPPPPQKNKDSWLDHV
Put plainly: Inhibition of beta-galactosidase (unknown origin) by spectrophotometry.

SMILES strings stand for the structures. Active and inactive are the calls of the source. The rule behind the calls is not given here.

Sequence of Alpha-galactosidase (Coffea arabica) (Q42656 16-378 limits assumed): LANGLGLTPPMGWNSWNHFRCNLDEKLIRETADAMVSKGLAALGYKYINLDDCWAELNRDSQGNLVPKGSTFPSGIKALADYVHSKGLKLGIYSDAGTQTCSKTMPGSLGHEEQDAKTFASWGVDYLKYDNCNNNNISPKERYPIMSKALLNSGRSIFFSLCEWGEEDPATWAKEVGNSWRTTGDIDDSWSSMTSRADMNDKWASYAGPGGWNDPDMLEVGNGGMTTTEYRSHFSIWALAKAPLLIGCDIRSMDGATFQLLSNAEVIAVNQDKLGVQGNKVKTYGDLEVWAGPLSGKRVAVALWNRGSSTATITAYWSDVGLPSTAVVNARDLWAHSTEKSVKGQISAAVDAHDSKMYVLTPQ
Sequence of Beta-galactosidase (Escherichia coli K-12) (P00722 whole entry): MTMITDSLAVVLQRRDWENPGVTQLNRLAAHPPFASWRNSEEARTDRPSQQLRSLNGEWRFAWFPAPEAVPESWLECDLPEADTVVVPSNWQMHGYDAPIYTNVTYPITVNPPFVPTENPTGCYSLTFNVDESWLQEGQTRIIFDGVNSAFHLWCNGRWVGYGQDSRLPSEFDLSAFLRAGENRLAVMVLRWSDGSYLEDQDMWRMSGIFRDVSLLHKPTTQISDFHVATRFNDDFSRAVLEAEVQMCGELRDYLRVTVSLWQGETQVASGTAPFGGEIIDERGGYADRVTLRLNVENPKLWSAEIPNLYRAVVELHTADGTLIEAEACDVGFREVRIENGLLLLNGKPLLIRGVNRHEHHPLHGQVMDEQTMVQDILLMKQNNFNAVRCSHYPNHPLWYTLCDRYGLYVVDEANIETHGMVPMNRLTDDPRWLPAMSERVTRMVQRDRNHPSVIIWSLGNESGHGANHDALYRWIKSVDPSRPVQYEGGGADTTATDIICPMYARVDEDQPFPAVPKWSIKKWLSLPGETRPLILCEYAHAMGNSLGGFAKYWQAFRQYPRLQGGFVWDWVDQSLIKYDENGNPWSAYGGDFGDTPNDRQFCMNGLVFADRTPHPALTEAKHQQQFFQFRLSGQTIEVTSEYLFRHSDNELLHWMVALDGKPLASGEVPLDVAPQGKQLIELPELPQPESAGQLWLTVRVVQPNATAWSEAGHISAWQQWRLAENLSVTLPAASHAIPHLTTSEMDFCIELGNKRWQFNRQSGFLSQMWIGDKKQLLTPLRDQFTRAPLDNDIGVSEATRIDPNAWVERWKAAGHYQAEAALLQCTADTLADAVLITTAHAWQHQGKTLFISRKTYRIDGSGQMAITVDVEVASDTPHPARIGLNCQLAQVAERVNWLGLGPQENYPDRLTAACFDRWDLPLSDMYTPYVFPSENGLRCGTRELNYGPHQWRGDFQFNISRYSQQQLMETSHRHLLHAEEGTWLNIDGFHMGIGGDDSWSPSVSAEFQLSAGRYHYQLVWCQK

As to `OC[C@H]1O[C@@H]2N=C(SCCCCCCCCCCCCCCCCF)O[C@@H]2[C@@H](O)[C@@H]1O`, the inhibition entry in [1], in experiment [2], in experiment [3], in [4], in experiment [5] and in [6] was “inactive” each time. The inhibition entry in experiment [7], in [8], in experiment [9], in experiment [10], in experiment [12] and in experiment [14] was “inactive” in each case. Besides, the half-maximal inhibitory concentration (IC50) in experiment [11] (read-out: IC50) came out at 3.9 µM; in experiment [13] (read-out: IC50), 27 µM.
Regarding `COC(=O)CCCCCCCCCCCCCCCSC1=N[C@H]2O[C@H](CO)[C@@H](O)[C@H](O)[C@H]2O1`, the inhibition entry in experiment [1], in [2], in experiment [3], in [4], in experiment [5] and in experiment [6] was “inactive” throughout. The inhibition entry in experiment [7], in experiment [8], in experiment [9], in [10], in experiment [12] and in experiment [14] was “inactive” throughout. For the same molecule, the IC50 in experiment [11] (read-out: IC50) was 33 µM; in [13] (read-out: IC50), 300 µM.
Regarding `OCCCCCCCCCCCCCCCCSC1=N[C@H]2O[C@H](CO)[C@H](O)[C@H](O)[C@H]2O1`, the inhibition result in experiment [1], in [2], in experiment [3], in experiment [4], in experiment [5] and in [6] was “inactive” in each case. Further, the inhibition entry in experiment [7], in [8], in [9], in experiment [10], in experiment [12] and in experiment [14] was “inactive” in each case. The half-maximal inhibitory concentration (IC50) entry in experiment [11] and in experiment [13] was “Not Active” throughout.
Take `OC[C@H]1O[C@@H]2N=C(SCCCCCCCCCCCCCCCCSC3=N[C@H]4O[C@H](CO)[C@@H](O)[C@H](O)[C@H]4O3)O[C@@H]2[C@@H](O)[C@@H]1O`: the inhibition entry in experiment [1], in experiment [2], in experiment [3], in experiment [4], in experiment [5] and in [6] was “inactive” in each case. In addition, the inhibition result in experiment [7], in experiment [8], in experiment [9], in experiment [10], in [12] and in experiment [14] was “inactive” in each case. Further, the half-maximal inhibitory concentration (IC50) entry in experiment [11] and in experiment [13] was “Not Active” in each case.

For orientation: IC50 means the concentration that gives 50% inhibition.
